Activity calls are given as the source filed them. The rule behind the calls is not given here.
biological target: T1, Amyloid-beta precursor protein (Homo sapiens, UniProt P05067); experiment: Inhibition of self-induced amyloid beta (1 to 42) (unknown origin) aggregation measured after 48 hrs by ThT fluorescence assay; conditions: not given
Summary of the method: (§1)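 Aβ1-42 is pretreated with HFIP (8 mg/ml) and dried to a film under nitrogen. The film is dissolved in DMSO to a 5 mM stock. This is diluted in 50 mM phosphate buffer, pH 7.4, to 100 µM final peptide, with or without compound, and incubated at 37 °C for 48 h. Samples are then diluted with 50 mM glycine-NaOH, pH 8.0, and fibrils quantified by ThT fluorescence. Blanks without Aβ are subtracted. Values are means ± SD of three experiments.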

T1 sequence (P05067 whole entry): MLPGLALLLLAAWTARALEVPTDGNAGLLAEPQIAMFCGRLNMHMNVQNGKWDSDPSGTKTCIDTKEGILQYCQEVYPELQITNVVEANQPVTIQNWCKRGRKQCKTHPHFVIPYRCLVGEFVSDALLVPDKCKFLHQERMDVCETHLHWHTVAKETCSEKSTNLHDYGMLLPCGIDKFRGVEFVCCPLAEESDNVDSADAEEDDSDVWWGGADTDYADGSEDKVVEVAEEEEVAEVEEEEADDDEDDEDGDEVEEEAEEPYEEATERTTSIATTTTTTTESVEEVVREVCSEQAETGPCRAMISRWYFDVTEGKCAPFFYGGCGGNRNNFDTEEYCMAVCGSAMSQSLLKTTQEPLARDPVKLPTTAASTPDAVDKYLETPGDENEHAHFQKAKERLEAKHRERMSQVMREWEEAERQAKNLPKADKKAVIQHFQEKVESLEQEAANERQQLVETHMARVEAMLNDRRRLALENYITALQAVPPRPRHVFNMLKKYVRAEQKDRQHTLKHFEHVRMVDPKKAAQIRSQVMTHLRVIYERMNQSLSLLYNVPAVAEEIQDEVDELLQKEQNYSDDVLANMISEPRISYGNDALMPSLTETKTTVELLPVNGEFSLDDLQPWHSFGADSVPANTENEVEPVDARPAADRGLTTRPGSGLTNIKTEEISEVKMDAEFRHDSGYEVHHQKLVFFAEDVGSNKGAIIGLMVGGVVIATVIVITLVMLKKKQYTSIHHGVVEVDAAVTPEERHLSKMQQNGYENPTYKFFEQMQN

Row | SMILES | IC50 [nM]
1 | Fc1ccc(C2C=C(c3cccc4ccccc34)Nc3nncn32)cc1 (stereo not drawn) | 3870
2 | O=[N+]([O-])c1cccc(C2C=C(c3cccc4ccccc34)Nc3nncn32)c1 (stereo not drawn) | 17400

biological target: Cholinesterase (Equus caballus, UniProt P81908); experiment: Inhibition of equine serum BuChE using butyrylthiocholine iodide as substrate preincubated for 5 mins followed by substrate addition and measured after 5 mins by Ellman method; conditions: not given
Sequence (P81908 whole entry): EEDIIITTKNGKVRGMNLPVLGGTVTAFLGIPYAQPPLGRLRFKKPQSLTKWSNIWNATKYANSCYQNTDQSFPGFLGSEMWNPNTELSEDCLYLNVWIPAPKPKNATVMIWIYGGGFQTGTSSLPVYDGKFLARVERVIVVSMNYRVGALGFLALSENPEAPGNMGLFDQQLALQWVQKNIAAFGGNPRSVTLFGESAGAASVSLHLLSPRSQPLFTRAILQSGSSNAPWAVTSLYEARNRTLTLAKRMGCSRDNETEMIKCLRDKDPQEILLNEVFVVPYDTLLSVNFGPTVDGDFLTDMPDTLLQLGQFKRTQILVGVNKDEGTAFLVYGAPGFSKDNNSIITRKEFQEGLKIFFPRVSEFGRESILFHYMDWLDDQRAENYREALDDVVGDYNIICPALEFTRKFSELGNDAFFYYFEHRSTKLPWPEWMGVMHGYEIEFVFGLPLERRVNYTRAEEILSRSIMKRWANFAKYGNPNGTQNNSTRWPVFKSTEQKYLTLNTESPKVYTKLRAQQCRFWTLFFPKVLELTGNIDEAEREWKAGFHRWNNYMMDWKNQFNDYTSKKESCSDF
Summary of the method: (§2)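 Ellman method. Equine serum BuChE 0.06 U/mL (for ratio lines, electric eel AChE 0.22 U/mL) in 1 M potassium phosphate buffer. Enzyme stood 5 min with compound before 0.01 M DTNB was added, with butyrylthiocholine iodide as substrate (acetylthiocholine for AChE). Compound range 0.01–100 µM final. IC50 as mean ± SD of three independent experiments. SI = IC50 BuChE / IC50 AChE.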

Row | SMILES | IC50 [nM]
3 | Fc1ccc(C2C=C(c3cccc4ccccc34)Nc3nncn32)cc1 (stereo not drawn) | 39000
4 | c1coc(-c2cc(-c3cccc4ccccc34)nc3nncn23)c1 | 528
5 | CN(C)c1ccc(-c2cc(-c3cccc4ccccc34)nc3nncn23)cc1 | 20900
6 | c1ccc(-c2cc(-c3cccc4ccccc34)nc3nncn23)cc1 | > 100000
7 | Clc1ccc(C2C=C(c3cccc4ccccc34)Nc3nncn32)cc1 (stereo not drawn) | 900
8 | O=[N+]([O-])c1cccc(C2C=C(c3cccc4ccccc34)Nc3nncn32)c1 (stereo not drawn) | > 100000
9 | COc1ccc(C2C=C(c3cccc4ccccc34)Nc3nncn32)cc1 (stereo not drawn) | 150
10 | COc1ccc(-c2cc(-c3cccc4ccccc34)nc3nncn23)cc1OC | > 100000
11 | COc1ccc(OC)c(C2C=C(c3cccc4ccccc34)Nc3nncn32)c1 (stereo not drawn) | > 100000
12 | Clc1ccccc1C1C=C(c2cccc3ccccc23)Nc2nncn21 (stereo not drawn) | 76

biological target: T1, Amyloid-beta precursor protein; experiment: Inhibition of self-induced amyloid beta (1 to 42) (unknown origin) aggregation at 50 uM for 48 hrs by TEM analysis; conditions: not given
Summary of the method: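 Aβ1-42 in 50 mM phosphate buffer, pH 7.4, is incubated with or without compound at 37 °C for 48 h, with a curcumin co-incubation and a 0 h sample as comparisons. 10 µL aliquots are applied to carbon grids for 1 min at room temperature, washed with water and negatively stained with sodium phosphotungstate for 1 min. Fibrils are then imaged by transmission electron microscopy.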

Row | SMILES | inhibition
13 | Fc1ccc(C2C=C(c3cccc4ccccc34)Nc3nncn32)cc1 (stereo not drawn) | Active
14 | O=[N+]([O-])c1cccc(C2C=C(c3cccc4ccccc34)Nc3nncn32)c1 (stereo not drawn) | Active

system: not listed separately; experiment: Antioxidant activity assessed as DPPH radical scavenging activity at 100 uM preincubated for 5 mins followed by DPPH addition and measured after 30 mins by ultraviolet spectrophotometric analysis relative to control; type: functional; conditions: not given
Summary of the method: (§3)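 DPPH (0.1 mM) in methanol. Test compound was added and held 5 min before DPPH, then 30 min incubation. Absorbance read at 517 nm. Scavenging % = (A1−A2)/A1×100, with A1 the control absorbance and A2 the compound absorbance. Run in triplicate in 96-well plates.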

Row | SMILES | Activity [%]
15 | O=C(O)c1cc(O)c(O)c(O)c1 | 95.3

biological target: T1, Amyloid-beta precursor protein; experiment: Inhibition of self-induced amyloid beta (1 to 42) (unknown origin) aggregation at 100 uM measured after 48 hrs by ThT fluorescence assay relative to control; conditions: not given; summary of the method: as §1

Row | SMILES | inhibition [%]
16 | Fc1ccc(C2C=C(c3cccc4ccccc34)Nc3nncn32)cc1 (stereo not drawn) | 95.4
17 | O=[N+]([O-])c1cccc(C2C=C(c3cccc4ccccc34)Nc3nncn32)c1 (stereo not drawn) | 91.4

biological target: T1, Amyloid-beta precursor protein; experiment: Inhibition of self-induced amyloid beta (1 to 42) (unknown origin) aggregation at 12.5 uM measured after 48 hrs by ThT fluorescence assay relative to control; conditions: not given; summary of the method: as §1

Row | SMILES | inhibition [%]
18 | Fc1ccc(C2C=C(c3cccc4ccccc34)Nc3nncn32)cc1 (stereo not drawn) | 70.4
19 | O=[N+]([O-])c1cccc(C2C=C(c3cccc4ccccc34)Nc3nncn32)c1 (stereo not drawn) | 42

biological target: T1, Amyloid-beta precursor protein; experiment: Disaggregation of self-induced amyloid beta (1 to 42) (unknown origin) preformed fibrils measured after 24 hrs by ThT fluorescence assay relative to control; conditions: not given
Summary of the method: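 HFIP-pretreated Aβ1-42, DMSO stock, diluted in 50 mM phosphate buffer pH 7.4 (100 µM final). Incubated 48 h at 37 °C to form fibrils, then compound or buffer added and held 24 h at 37 °C. Diluted to 200 µl with glycine-NaOH 50 mM pH 8.0, then ThT fluorescence read. Peptide-free buffer blanks with and without compound. Triplicates.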

Row | SMILES | Activity [%]
20 | Fc1ccc(C2C=C(c3cccc4ccccc34)Nc3nncn32)cc1 (stereo not drawn) | 62.6
21 | CN(C)c1ccc(-c2cc(-c3cccc4ccccc34)nc3nncn23)cc1 | 54.5
22 | O=[N+]([O-])c1cccc(C2C=C(c3cccc4ccccc34)Nc3nncn32)c1 (stereo not drawn) | 58.8
23 | COc1ccc(OC)c(C2C=C(c3cccc4ccccc34)Nc3nncn32)c1 (stereo not drawn) | 47.9

biological target: Acetylcholinesterase (Electrophorus electricus, UniProt O42275); experiment: Inhibition of electric eel Ache using acetylthiocholine iodide as substrate preincubated for 5 mins followed by substrate addition and measured after 5 mins by Ellman method; conditions: not given
Sequence (O42275 whole entry): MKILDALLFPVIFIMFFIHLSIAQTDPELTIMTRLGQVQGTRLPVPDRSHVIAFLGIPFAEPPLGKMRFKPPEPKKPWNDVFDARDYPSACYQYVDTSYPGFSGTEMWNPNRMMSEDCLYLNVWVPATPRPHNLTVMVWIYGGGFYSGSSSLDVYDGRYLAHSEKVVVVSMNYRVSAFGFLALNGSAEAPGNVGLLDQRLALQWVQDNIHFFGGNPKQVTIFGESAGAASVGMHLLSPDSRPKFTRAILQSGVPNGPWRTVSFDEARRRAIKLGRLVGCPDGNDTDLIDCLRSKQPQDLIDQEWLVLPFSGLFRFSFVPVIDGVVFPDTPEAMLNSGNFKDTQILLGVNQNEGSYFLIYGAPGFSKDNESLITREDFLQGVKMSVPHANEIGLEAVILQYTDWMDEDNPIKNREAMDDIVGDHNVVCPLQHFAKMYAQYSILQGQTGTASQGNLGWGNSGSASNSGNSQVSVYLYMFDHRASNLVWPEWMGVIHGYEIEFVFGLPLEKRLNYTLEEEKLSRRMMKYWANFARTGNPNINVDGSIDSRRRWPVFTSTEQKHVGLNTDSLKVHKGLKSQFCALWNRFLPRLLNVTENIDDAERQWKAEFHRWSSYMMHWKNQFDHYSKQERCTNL

Row | SMILES | IC50 [nM]
24 | Fc1ccc(C2C=C(c3cccc4ccccc34)Nc3nncn32)cc1 (stereo not drawn) | 1910
25 | c1coc(-c2cc(-c3cccc4ccccc34)nc3nncn23)c1 | 14
26 | CN(C)c1ccc(-c2cc(-c3cccc4ccccc34)nc3nncn23)cc1 | 126
27 | c1ccc(-c2cc(-c3cccc4ccccc34)nc3nncn23)cc1 | 597
28 | Clc1ccc(C2C=C(c3cccc4ccccc34)Nc3nncn32)cc1 (stereo not drawn) | 371
29 | O=[N+]([O-])c1cccc(C2C=C(c3cccc4ccccc34)Nc3nncn32)c1 (stereo not drawn) | > 100000
30 | COc1ccc(C2C=C(c3cccc4ccccc34)Nc3nncn32)cc1 (stereo not drawn) | 8.6
31 | COc1ccc(-c2cc(-c3cccc4ccccc34)nc3nncn23)cc1OC | 3000
32 | COc1ccc(OC)c(C2C=C(c3cccc4ccccc34)Nc3nncn32)c1 (stereo not drawn) | 602
33 | Clc1ccccc1C1C=C(c2cccc3ccccc23)Nc2nncn21 (stereo not drawn) | 74

biological target: T1, Amyloid-beta precursor protein; experiment: Inhibition of HFIP-pretreated self-induced amyloid beta (1 to 42) (unknown origin) aggregation at 50 uM measured after 48 hrs by ThT fluorescence assay relative to control; conditions: not given
Summary of the method: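 Aβ1-42 pretreated with HFIP (8 mg/ml), dried under nitrogen, 5 mM stock in DMSO. Diluted in 50 mM phosphate buffer pH 7.4 to 100 µM final and incubated with or without 50 µM compound for 48 h at 37 °C. Diluted with glycine-NaOH 50 mM pH 8.0, then ThT fluorescence read. Buffer blanks included. Mean ± SD of three experiments.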

Row | SMILES | inhibition
34 | Fc1ccc(C2C=C(c3cccc4ccccc34)Nc3nncn32)cc1 (stereo not drawn) | 85.5%
35 | c1coc(-c2cc(-c3cccc4ccccc34)nc3nncn23)c1 | 12.1%
36 | CN(C)c1ccc(-c2cc(-c3cccc4ccccc34)nc3nncn23)cc1 | 43.1%
37 | c1ccc(-c2cc(-c3cccc4ccccc34)nc3nncn23)cc1 | inactive
38 | Clc1ccc(C2C=C(c3cccc4ccccc34)Nc3nncn32)cc1 (stereo not drawn) | inactive
39 | O=[N+]([O-])c1cccc(C2C=C(c3cccc4ccccc34)Nc3nncn32)c1 (stereo not drawn) | 72.8%
40 | COc1ccc(C2C=C(c3cccc4ccccc34)Nc3nncn32)cc1 (stereo not drawn) | 31.2%
41 | COc1ccc(-c2cc(-c3cccc4ccccc34)nc3nncn23)cc1OC | 36.6%
42 | COc1ccc(OC)c(C2C=C(c3cccc4ccccc34)Nc3nncn32)c1 (stereo not drawn) | 42.1%
43 | Clc1ccccc1C1C=C(c2cccc3ccccc23)Nc2nncn21 (stereo not drawn) | 40.4%

biological target: T1, Amyloid-beta precursor protein; experiment: Inhibition of self-induced amyloid beta (1 to 42) (unknown origin) aggregation at 25 uM measured after 48 hrs by ThT fluorescence assay relative to control; conditions: not given; summary of the method: as §1

Row | SMILES | inhibition [%]
44 | Fc1ccc(C2C=C(c3cccc4ccccc34)Nc3nncn32)cc1 (stereo not drawn) | 82.4
45 | O=[N+]([O-])c1cccc(C2C=C(c3cccc4ccccc34)Nc3nncn32)c1 (stereo not drawn) | 59.3

system: not listed separately; experiment: Antioxidant activity assessed as trolox equivalent of AAPH-induced radical scavenging activity at 100 uM preincubated for 15 mins followed by AAPH addition and measured at 1 minute interval for 80 mins by ORAC-FL assay; type: functional; conditions: not given
Summary of the method: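 ORAC-FL in 75 mM phosphate buffer, pH 7.4. Fluorescein 70 nM final was preincubated with the antioxidant 15 min at 37 °C, then AAPH 12 mM final was added. Fluorescence read every minute for 80 min (ex 485/em 520 nm). Net AUC = AUC sample minus AUC blank. Trolox calibration 1–8 µM gave Trolox equivalents. At least three independent runs, each in triplicate.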

Row | SMILES | Activity (umolequiv/umol)
46 | Fc1ccc(C2C=C(c3cccc4ccccc34)Nc3nncn32)cc1 (stereo not drawn) | 0.347
47 | c1coc(-c2cc(-c3cccc4ccccc34)nc3nncn23)c1 | 0.101
48 | CN(C)c1ccc(-c2cc(-c3cccc4ccccc34)nc3nncn23)cc1 | 0.171
49 | c1ccc(-c2cc(-c3cccc4ccccc34)nc3nncn23)cc1 | 0.301
50 | Clc1ccc(C2C=C(c3cccc4ccccc34)Nc3nncn32)cc1 (stereo not drawn) | 0.268
51 | O=[N+]([O-])c1cccc(C2C=C(c3cccc4ccccc34)Nc3nncn32)c1 (stereo not drawn) | 0.508
52 | COc1ccc(C2C=C(c3cccc4ccccc34)Nc3nncn32)cc1 (stereo not drawn) | 0.446
53 | COc1ccc(-c2cc(-c3cccc4ccccc34)nc3nncn23)cc1OC | 0.234
54 | COc1ccc(OC)c(C2C=C(c3cccc4ccccc34)Nc3nncn32)c1 (stereo not drawn) | 0.472
55 | Clc1ccccc1C1C=C(c2cccc3ccccc23)Nc2nncn21 (stereo not drawn) | 0.39

biological target: T1, Amyloid-beta precursor protein; experiment: Inhibition of self-induced amyloid beta (1 to 42) (unknown origin) aggregation at 75 uM measured after 48 hrs by ThT fluorescence assay relative to control; conditions: not given; summary of the method: as §1

Row | SMILES | inhibition [%]
56 | Fc1ccc(C2C=C(c3cccc4ccccc34)Nc3nncn32)cc1 (stereo not drawn) | 87.5
57 | O=[N+]([O-])c1cccc(C2C=C(c3cccc4ccccc34)Nc3nncn32)c1 (stereo not drawn) | 85.8

system: not listed separately; experiment: Selectivity index, ratio of IC50 for equine serum BuChE to IC50 for electric eel Ache; conditions: not given; summary of the method: as §2

Row | SMILES | Ratio IC50
58 | Fc1ccc(C2C=C(c3cccc4ccccc34)Nc3nncn32)cc1 (stereo not drawn) | 19.7
59 | c1coc(-c2cc(-c3cccc4ccccc34)nc3nncn23)c1 | 37.7
60 | CN(C)c1ccc(-c2cc(-c3cccc4ccccc34)nc3nncn23)cc1 | 166
61 | c1ccc(-c2cc(-c3cccc4ccccc34)nc3nncn23)cc1 | > 168
62 | Clc1ccc(C2C=C(c3cccc4ccccc34)Nc3nncn32)cc1 (stereo not drawn) | 2.42
63 | COc1ccc(C2C=C(c3cccc4ccccc34)Nc3nncn32)cc1 (stereo not drawn) | 17.4
64 | COc1ccc(-c2cc(-c3cccc4ccccc34)nc3nncn23)cc1OC | > 33.4
65 | COc1ccc(OC)c(C2C=C(c3cccc4ccccc34)Nc3nncn32)c1 (stereo not drawn) | > 160
66 | Clc1ccccc1C1C=C(c2cccc3ccccc23)Nc2nncn21 (stereo not drawn) | 1.03

biological target: T1, Amyloid-beta precursor protein; conditions: 25 uM

Row | SMILES | inhibition
67 | COc1cc(/C=C/C(=O)CC(=O)/C=C/c2ccc(O)c(OC)c2)ccc1O | Active

system: not listed separately; experiment: Antioxidant activity assessed as DPPH radical scavenging activity at 50 uM preincubated for 5 mins followed by DPPH addition and measured after 30 mins by ultraviolet spectrophotometric analysis relative to control; type: functional; conditions: not given; summary of the method: as §3

Row | SMILES | Activity [%]
68 | Fc1ccc(C2C=C(c3cccc4ccccc34)Nc3nncn32)cc1 (stereo not drawn) | 36.2
69 | c1coc(-c2cc(-c3cccc4ccccc34)nc3nncn23)c1 | 20.4
70 | CN(C)c1ccc(-c2cc(-c3cccc4ccccc34)nc3nncn23)cc1 | 21.3
71 | c1ccc(-c2cc(-c3cccc4ccccc34)nc3nncn23)cc1 | 18.8
72 | Clc1ccc(C2C=C(c3cccc4ccccc34)Nc3nncn32)cc1 (stereo not drawn) | 19.2
73 | O=[N+]([O-])c1cccc(C2C=C(c3cccc4ccccc34)Nc3nncn32)c1 (stereo not drawn) | 33
74 | COc1ccc(C2C=C(c3cccc4ccccc34)Nc3nncn32)cc1 (stereo not drawn) | 35
75 | COc1ccc(-c2cc(-c3cccc4ccccc34)nc3nncn23)cc1OC | 27.9
76 | COc1ccc(OC)c(C2C=C(c3cccc4ccccc34)Nc3nncn32)c1 (stereo not drawn) | 53.8
77 | Clc1ccccc1C1C=C(c2cccc3ccccc23)Nc2nncn21 (stereo not drawn) | 15.5

system: not listed separately; experiment: Antioxidant activity assessed as DPPH radical scavenging activity at 10 uM preincubated for 5 mins followed by DPPH addition and measured after 30 mins by ultraviolet spectrophotometric analysis relative to control; type: functional; conditions: not given; summary of the method: as §3

Row | SMILES | Activity [%]
78 | O=C(O)c1cc(O)c(O)c(O)c1 | 66

— ChEMBL document CHEMBL4387749, “Naphthalene-triazolopyrimidine hybrid compounds as potential multifunctional anti-Alzheimer's agents” (Bioorg Med Chem, 2019)
